The values below come from ChEMBL document CHEMBL1124037, “Structure-activity relationship in PAF-acether. 4. Synthesis and biological activities of carboxylate isosteres” (J Med Chem, 1988).

The species named for assay [1] is Oryctolagus cuniculus. As to the kind of experiment: In vitro aggregant (agonist) activity inducing platelet aggregation.
The test system of assay [2] is Oryctolagus cuniculus. As to the kind of experiment: In vitro antiaggregation activity against PAF-acether induced platelet aggregation when administered at dose of 1 uM/Kg after 2 minutes. It counts as functional.
Assay [3] deals with Cavia porcellus. As to the kind of experiment: In vivo activity for protection against histamine induced bronchoconstriction in guinea pig after 5 min of intravenous administration (1 mg/kg). It counts as functional.
The test system of assay [4] is Cavia porcellus. Briefly: In vivo activity for protection against PAF acether induced thrombocytopenia in guinea pig after 5 min of intravenous administration (2 mg/kg). Format: functional. An outline of the steps:
(§1)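 Male Hartley guinea pigs (450-500 g), urethane 1.25 g/kg ip, pancuronium 2 mg/kg, ventilated (50 strokes/min, 10 mL/kg). Antagonist iv 5 min before PAF 100 ng/kg iv. Konzett-Rossler lung inflation resistance vs control group; platelet counts from carotid blood 1 min before and after PAF. Percent inhibition per dose.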

In assay [5] the test system is Cavia porcellus. Briefly: In vivo activity for protection against PAF acether induced thrombocytopenia in guinea pig after 5 min of intravenous administration (1 mg/kg). It counts as functional. An outline of the steps:
as §1

In assay [6] the test system is Oryctolagus cuniculus. Briefly: […] antagonistic activity against platelet aggregation. Format: functional.
Assay [7] deals with Oryctolagus cuniculus. As to the kind of experiment: […] antagonistic activity against collagen induced platelet aggregation (40 ug/mL). It counts as functional. An outline of the steps:
(§2)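 Rabbit PRP (male New Zealand, citrated cardiac-puncture blood, 300g 10 min; 300 000 per µL). Antagonist added to stirred PRP 2 min before PAF (5×10⁻⁸ M), collagen (40 µg/mL) or arachidonic acid (2×10⁻⁴ M). Born turbidimetric aggregometry; inhibition vs control aggregation; IC50 from dose-response curves. Compounds dissolved in ethanol 10 mg/mL stock, diluted in saline.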

Assay [8] relates to Oryctolagus cuniculus. Briefly: […] antagonistic activity against arachidonic-acid induced platelet aggregation (2*10e-4 M). It counts as functional. In short, it runs like this:
as §2

The test system of assay [9] is Cavia porcellus. As to the kind of experiment: In vivo activity for protection against acetylcholine induced bronchoconstriction in guinea pig after 5 min of intravenous administration (2 mg/kg). It counts as functional.
Assay [10] has as its system Cavia porcellus. Briefly: In vivo activity for protection against PAF acether induced bronchoconstriction in guinea pig after 5 min of intravenous administration (2 mg/kg). It counts as functional. An outline of the steps: as §1
The test system of assay [11] is Rattus norvegicus. Briefly: In vivo activity for protection against acetylcholine induced hypotension in rat after 5 mins of intravenous administration (1 mg/kg). Format: functional. In short, it runs like this:
(§3)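 Male Sprague-Dawley rats (280-300 g), pentobarbital 50 mg/kg ip; jugular iv dosing, carotid pressure recorded. Same protocol as the PAF challenge but using acetylcholine 1 µg/kg iv as agonist: control response, antagonist, then re-challenge. One antagonist dose per rat; percent inhibition per dose.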

The subject of assay [12] is Rattus norvegicus. As to the kind of experiment: In vivo activity for protection against PAF acether induced hypotension in rat after 5 mins of intravenous administration (2 mg/kg). Format: functional. In short, it runs like this: (§4)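 Male Sprague-Dawley rats (280-300 g), pentobarbital 50 mg/kg ip; jugular iv dosing, carotid arterial pressure by transducer. Control response to PAF 0.3 µg/kg iv, then antagonist; PAF 0.3 µg/kg re-injected and hypotension recorded. One antagonist dose per rat; percent inhibition per dose.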

The subject of assay [13] is Oryctolagus cuniculus. As to the kind of experiment: […] antagonistic activity against PAF induced platelet aggregation (5 x 10e-8 M ). It counts as functional. In short, it runs like this: as §2
For assay [14], the system named is Cavia porcellus. As to the kind of experiment: In vivo activity for protection against histamine induced bronchoconstriction in guinea pig after 5 min of intravenous administration (2 mg/kg). It counts as functional.
Assay [15] deals with Cavia porcellus. As to the kind of experiment: In vivo activity for protection against PAF acether induced bronchoconstriction in guinea pig after 5 min of intravenous administration (0.5 mg/kg). It counts as functional. An outline of the steps: as §1
Assay [16] concerns Cavia porcellus. Briefly: In vivo activity for protection against acetylcholine induced bronchoconstriction in guinea pig after 5 min of intravenous administration (1 mg/kg). Format: functional.
In assay [17] the test system is Rattus norvegicus. As to the kind of experiment: In vivo activity for protection against PAF acether induced hypotension in rat after 5 mins of intravenous administration (1 mg/kg). Format: functional. An outline of the steps: as §4
Assay [18] relates to Cavia porcellus. As to the kind of experiment: In vivo activity for protection against PAF acether induced bronchoconstriction in guinea pig after 5 min of intravenous administration (1 mg/kg). It counts as functional. An outline of the steps:
as §1

For assay [19], the system named is Rattus norvegicus. Briefly: In vivo activity for protection against acetylcholine induced hypotension in rat after 5 mins of intravenous administration (2 mg/kg). It counts as functional. An outline of the steps: as §3
In assay [20] the test system is Cavia porcellus. As to the kind of experiment: In vivo activity for protection against PAF-acether induced bronchoconstriction in guinea pig after 5 min of intravenous administration (0.5 mg/kg). It counts as functional. In short, it runs like this:
as §1

Assay [21] concerns Cavia porcellus. Briefly: In vivo activity for protection against acetylcholine-induced bronchoconstriction in guinea pig after 5 min of intravenous administration (2 mg/kg). Format: functional.
The subject of assay [22] is Oryctolagus cuniculus. Briefly: […] antagonistic activity against collagen induced platelet aggregation at a concentration of 40 ug/mL. It counts as functional. In short, it runs like this: as §2
For assay [23], the system named is Cavia porcellus. Briefly: In vivo activity for protection against PAF-acether induced bronchoconstriction in guinea pig after 5 min of intravenous administration (2 mg/kg). Format: functional. In short, it runs like this: as §1
In assay [24] the test system is Cavia porcellus. As to the kind of experiment: In vivo activity for protection against acetylcholine-induced bronchoconstriction in guinea pig after 5 min of intravenous administration (1 mg/kg). It counts as functional.
In assay [25] the test system is Cavia porcellus. Briefly: In vivo activity for protection against PAF-acether induced bronchoconstriction in guinea pig after 5 min of intravenous administration (1 mg/kg). Format: functional. In short, it runs like this:
as §1

For assay [26], the system named is Oryctolagus cuniculus. As to the kind of experiment: […] antagonistic activity against arachidonic-acid induced platelet aggregation at a concentration of 2*10e-4 M. Format: functional. An outline of the steps:
as §2

Assay [27] relates to Oryctolagus cuniculus. Briefly: […] antagonistic activity against PAF induced platelet aggregation at a concentration of 5 x 10e-8 M. It counts as functional. In short, it runs like this: as §2
Assay [28] concerns Rattus norvegicus. Briefly: In vivo activity for protection against PAF acether induced hypotension in rat after 5 mins of intravenous administration (5 mg/kg). Format: functional. In short, it runs like this: as §4
In assay [29] the test system is Cavia porcellus. Briefly: In vivo activity for protection against acetylcholine induced bronchoconstriction in guinea pig after 5 min of intravenous administration (5 mg/kg). Format: functional.
For assay [30], the system named is Rattus norvegicus. Briefly: In vivo activity for protection against acetylcholine induced hypotension in rat after 5 mins of intravenous administration (5 mg/kg). Format: functional. In short, it runs like this:
as §3

Assay [31] relates to Cavia porcellus. Briefly: In vivo activity for protection against PAF acether induced thrombocytopenia in guinea pig after 5 min of intravenous administration (0.5 mg/kg). Format: functional. In short, it runs like this: as §1

With `CCCCCCCCCCCCCCCCCCOCC(COC(=O)CCC[N+](C)(C)C)OC(C)=O` (stereo unspecified), the EC50 was more than 100 µM in the assay listed under Oryctolagus cuniculus [1] and 12 µM in the assay on Oryctolagus cuniculus [2].
Regarding `CCCCCCCCCCCCCCCCCCOC[C@@H](COC(=O)CCCC[N+](C)(C)C)OC(C)=O.[I-]`, the Protection is given as 0% in the assay with Cavia porcellus [3]; 49% in the assay with Cavia porcellus [4]; 63% with Cavia porcellus [5]; 0% in the assay on Cavia porcellus [9]; 93% in the assay with Cavia porcellus [10]; 16% in the assay with Rattus norvegicus [11]. Moreover, the Protection turned out to be 34% in the assay with Rattus norvegicus [12]; 0% in the assay with Cavia porcellus [14]; 61% in the assay with Cavia porcellus [15]; 0% with Cavia porcellus [16]; 12% in the assay on Rattus norvegicus [17]; 91% with Cavia porcellus [18]. This compound also displayed a Protection in the assay with Rattus norvegicus [19] of 20%. In the assay on Oryctolagus cuniculus [6], this compound returned an ED50 of more than 100 µM. Besides, the EC50 with Oryctolagus cuniculus [7] was 84 µM; in the assay on Oryctolagus cuniculus [8], more than 100 µM; in the assay with Oryctolagus cuniculus [13], 11 µM.
For the compound `CCCCCCCCCCCCCCCCCCOCC(COC(=O)CC[N+](C)(C)C)OC(C)=O` (stereo unspecified), the concentration giving a half-maximal response (EC50) was more than 100 µM in the assay filed under Oryctolagus cuniculus [1] and 24 µM in the assay with Oryctolagus cuniculus [2].
With `CCCCCCCCCCCCCCCCCCOC[C@H](COC(=O)CCCC[N+](C)(C)C)OC(C)=O.[I-]`, the Protection is reported as 35% in the assay with Cavia porcellus [3]; 79% with Cavia porcellus [20]; 0% with Cavia porcellus [21]; 57% with Cavia porcellus [4]; 38% in the assay on Cavia porcellus [5]; 88% in the assay with Cavia porcellus [23]. Besides, the Protection with Rattus norvegicus [11] is reported as 18%; in the assay with Rattus norvegicus [12], 32%; in the assay with Cavia porcellus [14], 20%; in the assay on Cavia porcellus [24], 21%; with Cavia porcellus [25] it was 90%; in the assay on Rattus norvegicus [17], 18%. In addition, in the assay on Rattus norvegicus [19], the Protection stood at 5%. The figures for the EC50 in the assay with Oryctolagus cuniculus [22], with Oryctolagus cuniculus [26] and with Oryctolagus cuniculus [27] were approximately 90 µM, more than 100 µM and 20 µM, respectively. Also, the ED50 in the assay on Oryctolagus cuniculus [6] is more than 100 µM.
For `CCCCCCCCCCCCCCCCCCOCC(COC(=O)CCC[n+]1ccccc1)OCC.[Cl-]` (stereo unspecified), the Protection came out at 16% with Cavia porcellus [3]; 60% with Cavia porcellus [20]; 60% in the assay on Cavia porcellus [4]; 52% in the assay with Cavia porcellus [5]; 16% with Cavia porcellus [9]; 20% in the assay with Rattus norvegicus [11]. The Protection in the assay with Rattus norvegicus [12] came to 53%; in the assay with Cavia porcellus [14] it was 8%; in the assay with Cavia porcellus [25], 100%; in the assay with Cavia porcellus [16], 34%; in the assay with Rattus norvegicus [17], 51%; in the assay on Rattus norvegicus [19] it was 22%. The ED50 in the assay on Oryctolagus cuniculus [6] is more than 100 µM. In addition, the EC50 with Oryctolagus cuniculus [7] is 100 µM; with Oryctolagus cuniculus [8] it was more than 100 µM; in the assay on Oryctolagus cuniculus [13], 1.5 µM.
For `CCCCCCCCCCCCCCCCCCOCC(COC(=O)CCCC[N+](C)(C)C)OCC.[I-]` (stereo unspecified), the Protection in the assay with Cavia porcellus [3] came out at 0%; in the assay on Cavia porcellus [20], 69%; in the assay on Cavia porcellus [4], 55%; in the assay on Cavia porcellus [5], 24%; in the assay on Cavia porcellus [23], 73%; with Cavia porcellus [9] it was 9%. For the same compound, the Protection in the assay with Rattus norvegicus [12] amounted to 20%; with Cavia porcellus [14], 0%; in the assay with Cavia porcellus [25], 77%; with Cavia porcellus [16], 0%; in the assay with Rattus norvegicus [19], 17%. The same compound gave an ED50 with Oryctolagus cuniculus [6] of more than 100 µM. Besides, the EC50 was 60 µM in the assay on Oryctolagus cuniculus [7], more than 100 µM in the assay with Oryctolagus cuniculus [8] and 8 µM in the assay with Oryctolagus cuniculus [13].
As to `CCCCCCCCCCCCCCCCCCNC(=O)OCC(COC(=O)CCCC[N+](C)(C)C)OC(C)=O.[I-]` (stereo unspecified), the Protection in the assay on Cavia porcellus [4] is 38%; in the assay with Cavia porcellus [9], 79%; in the assay on Rattus norvegicus [28], 58%; in the assay with Cavia porcellus [10], 90%; in the assay with Rattus norvegicus [12], 46%; in the assay with Cavia porcellus [29], 80%. Moreover, the Protection came to 17% in the assay on Cavia porcellus [14], 74% in the assay with Rattus norvegicus [30], 88% with Cavia porcellus [18] and 63% in the assay on Rattus norvegicus [19]. The ED50 in the assay with Oryctolagus cuniculus [6] is more than 100 µM. For the same compound, the EC50 is 70 µM with Oryctolagus cuniculus [7], more than 100 µM with Oryctolagus cuniculus [8] and 13 µM in the assay with Oryctolagus cuniculus [13].
With `CCCCCCCCCCCCCCCCCCOCC(COC(=O)CCCC[N+](C)(C)C)OC(C)=O` (stereo unspecified), the EC50 in the assay listed under Oryctolagus cuniculus [1] was more than 100 µM; in the assay on Oryctolagus cuniculus [2], 18 µM.
For the compound `CCCCCCCCCCCCCCCCCCNC(=O)OCC(COP(=O)([O-])OCC[n+]1ccsc1)OC` (stereo unspecified), the Protection turned out to be 32% with Cavia porcellus [31]; 69% with Cavia porcellus [4]; 62% in the assay with Cavia porcellus [5]; 85% in the assay with Cavia porcellus [10]; 0% with Rattus norvegicus [11]; 53% in the assay on Cavia porcellus [15]. Further, the Protection in the assay with Rattus norvegicus [17] was determined as 45%; in the assay with Cavia porcellus [18], 72%. Further, in the assay on Oryctolagus cuniculus [6], the ED50 was more than 100 µM. Further, the concentration giving a half-maximal response (EC50) in the assay on Oryctolagus cuniculus [7] came to 89 µM; in the assay with Oryctolagus cuniculus [13], 30.5 µM.

Broadly, the EC50 is the concentration at which the effect is half-maximal. A high value points to weaker potency.
